The values below come from article PMC5614685 (Biochemistry and Biophysics Reports, 2017).

Where two headings read alike, the source gives them in different places. Bridge positions count the residues as written; N and C are the ends. Ends that are not written are not given here. Peptide text beside a SMILES is read from it.

For data set [1], the target named is T1, ActRIIB-Fc (Homo sapiens, UniProt Q13705).
T1 sequence (Q13705 19-135): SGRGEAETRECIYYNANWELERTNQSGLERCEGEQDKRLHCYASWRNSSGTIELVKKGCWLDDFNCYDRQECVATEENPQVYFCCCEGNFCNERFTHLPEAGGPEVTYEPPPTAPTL
Description: SPR binding assay, ActRIIB-Fc. The method in brief: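 ActRIIB-Fc immobilized on a CM5 chip by amine coupling to about 3000 RU in PBS/0.01% P20 at 22 °C. Peptide concentration series injected in PBS/0.01% P20/1% DMSO at 75 μL/min: 60 s contact, up to 60 s dissociation. Double-referenced data globally fitted to a 1:1 model for kon and koff, KD = koff/kon. For fast off-rates, KD from a steady-state 1:1 fit.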

Data set [2] deals with T2, ActRIIA-Fc (Homo sapiens, UniProt P27037). Kind of data set: SPR binding assay, ActRIIA-Fc. The method in brief: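 ActRIIA-Fc amine-coupled to a CM5 chip to about 9000 RU in PBS/0.01% P20 at 22 °C. Peptide concentration series run in PBS/0.01% P20/1% DMSO at 75 μL/min: 60 s association, up to 60 s dissociation. Sensorgrams double-referenced and globally fitted to a 1:1 model, KD = koff/kon. For fast off-rates, KD taken from a 1:1 steady-state fit.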

In data set [3] the target is T2, ActRIIA-Fc. Kind of data set: Plate ELISA, ligand binding of ActRIIA-Fc. Particulars: ligand directly coated; HRP anti-human IgG Fc, chemiluminescence. The essentials:
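Wells coated directly with each ligand overnight at 4 °C, then blocked with 0.5% BSA in PBS for 2 h at room temperature. ActRIIA-Fc added, then washed three times with PBST. Bound Fc protein detected with HRP goat anti-human IgG Fc (5000-fold dilution in 0.5% BSA/PBS) and a chemiluminescence reagent.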
(An ELISA detects its analyte on a solid surface through an enzyme-linked reagent.)

Data set [4] has as its target T1, ActRIIB-Fc. Kind of data set: Plate ELISA, ligand binding of ActRIIB-Fc. Particulars: ligand directly coated; HRP anti-human IgG Fc, chemiluminescence.
The next data set relates to mice. Particulars: injection to mice; ref Suragani et al. [9]; cited from earlier work.
Data set [5] addresses ActRIIA-Fc (UniProt P27037). Kind of data set: SPR. Background: Surface plasmon resonance follows binding to a sensor surface in real time, without labels.
The target of data set [6] is T3, ActRIIB-Fc (extracellular domain of human ActRIIB, activin receptor type-2B, fused to human IgG-Fc) (human, UniProt Q13705 19-135).
T3 sequence: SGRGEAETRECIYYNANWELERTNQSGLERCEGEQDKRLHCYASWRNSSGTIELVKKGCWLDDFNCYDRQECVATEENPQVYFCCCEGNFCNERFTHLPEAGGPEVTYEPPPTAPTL
Description: SPR.

The target in data set [7] is T3, ActRIIB-Fc (extracellular domain of …). Kind of data set: SPR. The source holds these as a separate data set.
The subject of the next data set is ActRIIB-Fc/ActRIIA-Fc. The settings on record: ref [3]; cited from earlier work.

ActRIIA-Fc (UniProt P27037), sequence (P27037 20-135): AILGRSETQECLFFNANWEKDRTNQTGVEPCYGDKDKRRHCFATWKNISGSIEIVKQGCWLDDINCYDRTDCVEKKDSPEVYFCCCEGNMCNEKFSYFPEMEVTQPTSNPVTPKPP

In the case of `CC(C)C[C@@H]1NC(=O)[C@H]([C@@H](C)O)NC(=O)[C@H](CCCCN)NC(=O)[C@@H]2CCCN2C(=O)[C@H](Cc2c[nH]c3ccccc23)NC(=O)[C@@H](NC(=O)[C@H](CCCCN)NC(=O)[C@H](Cc2ccc(O)cc2)NC(=O)[C@@H](N)Cc2c[nH]cn2)CSSC[C@@H](C(=O)N[C@@H](Cc2c[nH]c3ccccc23)C(=O)N[C@@H](CC(N)=O)C(=O)N[C@@H](Cc2c[nH]cn2)C(=O)O)NC(=O)[C@H](CCCCN)NC(=O)[C@H](Cc2ccccc2)NC1=O` [AR9] (H-HYKCWPKTLFKCWNH-OH; disulfide 4-12), the off-rate (koff) at ActRIIB-Fc [1] was 0.049 s⁻¹. At ActRIIA-Fc [2], this molecule registered a Kd of more than 100 µM.

`C[C@@H]1NC(=O)[C@H](CCCNC(=N)N)NC(=O)[C@H]([C@@H](C)O)NC(=O)[C@@H](NC(=O)[C@H](CCC(N)=O)NC(=O)[C@H](Cc2ccccc2)NC(=O)[C@@H]2CCCN2)CSSC[C@@H](C(=O)N[C@H](C(=O)N[C@@H](CCCCN)C(=O)N[C@@H](CO)C(=O)O)[C@@H](C)O)NC(=O)[C@H](Cc2ccc(O)cc2)NC(=O)[C@H](Cc2ccc(O)cc2)NC(=O)[C@H](Cc2c[nH]c3ccccc23)NC(=O)CNC(=O)[C@H](CC(=O)O)NC(=O)[C@H](CCCNC(=N)N)NC1=O` [AR8] (H-PFQCTRARDGWYYCTKS-OH; disulfide 4-14) came in with a koff on ActRIIB-Fc [1] of more than 0.1 s⁻¹.

For the molecule “MSTN: recombinant mature human MSTN (myostatin), ActRIIB ligand”, in the data set with ActRIIA-Fc [3], the “binding to ActRIIA-Fc (plate ELISA), in words” value (“binding to ActRIIA-Fc” below) is reported as “but not MSTN”. The “binding to ActRIIB-Fc (plate ELISA), in words” value (“binding to ActRIIB-Fc” for short) in the data set with ActRIIB-Fc [4] was “binds to activin A, MSTN, and GDF11 in a concentration-dependent manner”.

Take “GDF11: growth differentiation factor 11, R&D Systems (1958-GD)”: the “binding to ActRIIA-Fc” value with ActRIIA-Fc [3] is “binds to activin A and GDF11”. The “binding to ActRIIB-Fc” value with ActRIIB-Fc [4] is “binds to activin A, MSTN, and GDF11 in a concentration-dependent manner”. Moreover, the “anemia, in words” value with mice was “causes anemia”.

Take `CC[C@H](C)[C@@H]1NC(=O)[C@H](CCCNC(=N)N)NC(=O)[C@H](CCCNC(=N)N)NC(=O)[C@H](C(C)C)NC(=O)[C@H](CO)NC(=O)[C@H]([C@@H](C)O)NC(=O)CNC(=O)[C@H](Cc2ccccc2)NC(=O)[C@@H](NC(=O)[C@@H](N)C(C)C)CSSC[C@@H](C(=O)N[C@H](C(=O)O)C(C)C)NC1=O` [AR2mini] (H-VCFGTSVRRICV-OH; disulfide 2-11): the koff on ActRIIB-Fc [1] is more than 0.1 s⁻¹.

In the case of “activin A: ActRIIB ligand, purchased from R&D Systems (338-AC)”, the “binding to ActRIIA-Fc” value with ActRIIA-Fc [3] was “binds to activin A and GDF11”. Further, in the data set with ActRIIB-Fc [4], the “binding to ActRIIB-Fc” value was “binds to activin A, MSTN, and GDF11 in a concentration-dependent manner”.

B1: AR2mini (peptide)
peptide: VCFGTSVRRICV-OH
modifications: disulfide 2-11 (inferred)
Consider B1, for which the Kd is 19 µM with ActRIIA-Fc [5] and 1.8 µM in data set [6].

B2: AR8 (peptide)
peptide: PFQCTRARDGWYYCTKS-OH
modifications: disulfide 4-14 (inferred)
Turning to B2, the Kd in data set [7] was 3.6 µM; in the data set with ActRIIA-Fc [5], 18 µM.

B3: AR9 (peptide)
peptide: HYKCWPKTLFKCWNH-OH
modifications: disulfide 4-12 (inferred)
As for B3, binding in [6] was characterised by a dissociation constant (Kd) of 0.86 µM.

B4: BMP9: bone morphogenetic protein 9, R&D Systems (3209-BP) (protein, UniProt Q9UK05 320-429, looked up)
Growth/differentiation factor …: SAGAGSHCQKTSLRVNFEDIGWDSWIIAPKEYEAYECKGGCFFPLADDVTPTKHAIVQTLVHLKFPTKVGKACCVPTKLSPISVLYKDDMGVPTLKYHYEGMSVAECGCR
B4: the “PPI with ActRIIB-Fc/ActRIIA-Fc, in words” value in the data set on ActRIIB-Fc/ActRIIA-Fc is “have been previously reported”.

B5: AR2mut (peptide)
peptide: VCDGTSVPRICV-OH
modifications: disulfide 2-11 (inferred)
In [6], B5 had a Kd of more than 100 µM.

Broadly, the koff is the rate constant with which the complex falls apart. Read a high koff as a short-lived complex. For orientation: Kd means the constant that tells how readily two partners part at equilibrium. A high value points to a looser complex.
